Test results: ChEMBL document CHEMBL1212810, “Carbon metabolism-mediated myogenic differentiation” (Nat Chem Biol, 2010)
Calls of active or inactive are those of the source. The rule behind the calls is not given here.

What was measured:
Format in all cases: functional, cell-based
C2C12 [1] = experiment: Induction of cell differentiation in mouse C2C12 cells assessed as myosin heavy chain expression at 10 uM in presence of 250 uM cholesterol
C2C12 [2] = experiment: Induction of cell differentiation in mouse C2C12 cells assessed as myosin heavy chain expression at 5 uM
Procedure, shortened: (§1)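 Mouse C2C12 myoblasts were treated with statin. Differentiation was read as myosin heavy chain expression by immunofluorescence.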

C2C12 [3] = experiment: Induction of cell differentiation in mouse C2C12 cells assessed as myosin heavy chain expression at 10 uM; procedure, shortened: as §1
C2C12 [4] = experiment: Induction of cell differentiation in mouse C2C12 cells assessed as myosin heavy chain expression at 1 uM; procedure, shortened: as §1
C2C12 [5] = experiment: Inhibition of serum withdrawal-induced cell differentiation in mouse C2C12 cells assessed as myosin heavy chain expression
C2C12 [6] = experiment: Inhibition of shATP citrate lyase-induced cell differentiation in mouse C2C12 assessed as myosin heavy chain expression at 100 nM
RD [7] = experiment: Induction of cell differentiation of human RD cells assessed as troponin expression after 4 days by immunofluorescence method
Procedure, shortened: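 Human RD embryonal rhabdomyosarcoma cells were treated in normal growth medium for four days, then scored for differentiation.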

RD [8] = experiment: Inhibition of anchorage-independent growth in human RD cells at 10 uM
Procedure, shortened: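 Human RD embryonal rhabdomyosarcoma cells were treated and scored for anchorage-independent growth on soft agar.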

CC[C@H](C)C(=O)O[C@H]1C[C@H](O)C=C2C=C[C@H](C)[C@H](CC[C@@H](O)C[C@@H](O)CC(=O)O)[C@H]21
Activity (C2C12 [1]): Active
Activity (C2C12 [2]): Active
Activity (C2C12 [3]): Active

CC(C)c1c(C(=O)Nc2ccccc2)c(-c2ccccc2)c(-c2ccc(F)cc2)n1CC[C@@H](O)C[C@@H](O)CC(=O)O
Activity (C2C12 [4]): Active

CC(C)CCC[C@@H](C)[C@H]1CC[C@H]2[C@@H]3CC=C4C[C@@H](O)CC[C@]4(C)[C@H]3CC[C@]12C
inhibition (C2C12 [5]): Active

CC(/C=C/C(=O)NO)=C\[C@@H](C)C(=O)c1ccc(N(C)C)cc1
inhibition (C2C12 [6]): Active

CC(C)n1c(/C=C/C(O)CC(O)CC(=O)O)c(-c2ccc(F)cc2)c2ccccc21 (centres undefined)
Activity (RD [7]): Active
inhibition (RD [8]): Active
Activity (C2C12 [4]): Active
